Measurements taken from ChEMBL document CHEMBL1151735, “Further studies with the 2-amino-1,3-thiazol-4(5H)-one class of 11beta-hydroxysteroid dehydrogenase type 1 inhibitors: reducing pregnane X receptor activity and exploring activity in a monkey pharmacodynamic model” (J Med Chem, 2008).

Legend:
[1] = biological target: T1, PXR (nuclear receptor subfamily 1 group I member 2) (Homo sapiens, UniProt O75469); assay: Transactivation of human PXR transfected in HEK cells at 2 uM by luciferase reporter gene assay relative to 12.5 uM rifampin; type: cell-based; settings: HEK293 cells transfected with human PXR, read-out: Activity
T1 sequence (O75469 whole entry): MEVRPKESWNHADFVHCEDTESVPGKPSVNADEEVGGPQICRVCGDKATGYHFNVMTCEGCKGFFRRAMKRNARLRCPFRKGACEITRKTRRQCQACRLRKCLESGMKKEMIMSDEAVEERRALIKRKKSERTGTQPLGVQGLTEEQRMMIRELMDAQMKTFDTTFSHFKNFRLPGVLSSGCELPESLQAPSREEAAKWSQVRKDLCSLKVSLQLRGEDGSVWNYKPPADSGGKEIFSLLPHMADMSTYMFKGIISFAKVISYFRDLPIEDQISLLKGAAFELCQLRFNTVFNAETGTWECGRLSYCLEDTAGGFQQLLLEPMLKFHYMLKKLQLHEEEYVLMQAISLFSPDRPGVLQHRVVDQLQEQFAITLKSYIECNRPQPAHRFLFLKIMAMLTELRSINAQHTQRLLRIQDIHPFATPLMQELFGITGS
Outline: (§1)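 HEK cells transfected with human PXR fused to a firefly luciferase reporter. Luciferase activity is expressed as percent of the 12.5 µM rifampin response. Run in triplicate; SEM reported.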

[2] = biological target: T2, Nuclear receptor subfamily 1 group I member 2 (Homo sapiens, UniProt O75469); assay: Transactivation of human PXR transfected in HEK cells at 20 uM by luciferase reporter gene assay relative to 12.5 uM rifampin; type: cell-based; settings: hek293, 20 µM; outline: as §1
T2 sequence (O75469 whole entry): T1 sequence (O75469 whole entry)

[3] = biological target: T3, 11-beta-hydroxysteroid dehydrogenase 1 (Homo sapiens, UniProt P28845); assay: Inhibition of human 11beta-HSD1 expressed in CHO cells assessed as conversion of cortisone to cortisol by ELISA; type: cell-based
[4] = biological target: T3, 11-beta-hydroxysteroid dehydrogenase 1; assay: Inhibition of human recombinant 11beta-HSD1 expressed in Escherichia coli using [3H]cortisone by scintillation proximity assay
[5] = biological target: T4, 11-beta-hydroxysteroid dehydrogenase type 2 (Homo sapiens, UniProt P80365); assay: Inhibition of human 11beta-HSD2 expressed in CHO cells using [3H]cortisol by scintillation proximity assay; type: cell-based
T4 sequence (P80365 whole entry): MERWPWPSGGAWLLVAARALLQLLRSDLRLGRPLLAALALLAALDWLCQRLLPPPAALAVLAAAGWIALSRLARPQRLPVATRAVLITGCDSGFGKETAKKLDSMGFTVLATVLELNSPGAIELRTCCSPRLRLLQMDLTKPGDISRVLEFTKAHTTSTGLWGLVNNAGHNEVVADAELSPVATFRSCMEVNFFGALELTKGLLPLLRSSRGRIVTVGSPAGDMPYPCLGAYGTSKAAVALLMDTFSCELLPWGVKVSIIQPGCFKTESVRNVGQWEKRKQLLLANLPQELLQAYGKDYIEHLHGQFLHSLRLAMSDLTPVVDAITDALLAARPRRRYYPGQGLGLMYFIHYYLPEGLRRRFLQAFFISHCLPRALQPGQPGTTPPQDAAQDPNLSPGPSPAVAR
Outline: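 Human 11β-HSD2 from CHO cells with [3H]cortisol 3 nM and NAD+ 300 µM, in 0.1 M sodium phosphate pH 7.6. 1 h at room temperature, then stopped with 18β-glycyrrhetinic acid. Anticortisol antibody and antimouse SPA beads added for 30 min; radiometric read-out.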

T3 sequence (P28845 whole entry): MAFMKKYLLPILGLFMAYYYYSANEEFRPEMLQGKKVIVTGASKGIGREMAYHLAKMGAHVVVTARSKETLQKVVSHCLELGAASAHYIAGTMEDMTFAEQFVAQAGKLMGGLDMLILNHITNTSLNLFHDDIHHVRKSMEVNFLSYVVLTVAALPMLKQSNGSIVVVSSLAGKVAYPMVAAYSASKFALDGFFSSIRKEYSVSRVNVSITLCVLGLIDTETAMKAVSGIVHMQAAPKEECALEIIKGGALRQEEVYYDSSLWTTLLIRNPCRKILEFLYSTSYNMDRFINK

| Compound | activity at 2 µM [1] | Activity [2] | IC50 [3] | Ki [4] | IC50 [5] |
| --- | --- | --- | --- | --- | --- |
| C[C@H](NC1=NC(=O)C(C)(C(C)(C)O)S1)c1ccccc1Cl (some centres not stated) |  | 63% | 18 nM | 26 nM | > 10 µM |
| C[C@H](NC1=NC(=O)C(C)(c2ccc(F)cc2)S1)c1ccc(F)cc1 (some centres not stated) | 64% | 65% |  |  |  |
| C[C@H](NC1=NC(=O)C(C)(c2ccc(CO)cc2)S1)c1ccc(F)cc1 (some centres not stated) | 2.3% | 25% |  |  |  |
| CC(C(=O)N[C@H]1C2CC3CC1C[C@](O)(C3)C2)N1CCN(c2ccc(C(F)(F)F)cn2)CC1 (some centres not stated) |  |  | 5 nM |  |  |
| C[C@H](NC1=NC(=O)C(C)(c2ccc(C(N)=O)cc2)S1)c1ccc(F)cc1 (some centres not stated) | 0.8% | 9.3% |  |  |  |

Now from value to compound:

| activity at 2 µM [1] | Activity [2] | IC50 [3] | Ki [4] | IC50 [5] | Compound |
| --- | --- | --- | --- | --- | --- |
| 4.1% | 35% |  |  |  | C[C@H](NC1=NC(=O)C(C)(c2ccc(C(=O)N3CCCC3)cc2)S1)c1ccc(F)cc1 (some centres not stated) |
|  | 26% | 32 nM | 49 nM | > 10 µM | C[C@H](NC1=NC(=O)C(C)(C2(O)CCC2)S1)c1ccc(F)cc1 (some centres not stated) |
|  | 28% |  |  |  | C[C@H](NC1=NC(=O)C(C)(CC(C)(C)O)S1)c1ccc(F)cc1 (some centres not stated) |
|  | 61% | 11 nM | 25 nM | > 10 µM | C[C@H](NC1=NC(=O)C(C)(C2(O)CCCC2)S1)c1ccc(F)cc1 (some centres not stated) |
